Laboratory results reported in ChEMBL document CHEMBL1141255, “Trijugin-type limonoids from the leaves of Cipadessa cinerascens” (2007).

How the values were obtained:
[1] = tested on: K562; assay: Cytotoxicity against human K562 cells by MTT assay; type: functional; conditions: read-out: ED50 (the source's name)
How it was run: (§1)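 In vitro growth inhibition of A549 (human lung adenocarcinoma) and K562 (human […] leukemia) tumour cells. Potency is reported as ED50, the 50% effective dose of clonal inhibition, in µg/mL.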

[2] = tested on: A549; assay: Cytotoxicity against human A549 cells by MTT assay; type: functional; conditions: read-out: ED50 (the source's name); how it was run: as §1

Structure (SMILES)	EC50 [1]	EC50 [2]
COC(=O)C[C@H]1C(C)(C)[C@H](OC(C)=O)[C@H](OC(C)=O)[C@@H]2O[C@]34CC(=O)O[C@@H](c5ccoc5)[C@]3(C)[C@@H](OC(C)=O)[C@@H](C(=O)[C@@H]4C)[C@@]21C [CIPADESIN A]	> 5 µg/mL	> 5 µg/mL
C=C1[C@H]2C(=O)[C@@]3(C)[C@H](C[C@@H](OC(C)=O)C(C)(C)[C@@H]3CC(=O)OC)O[C@@]13CC(=O)O[C@@H](c1ccoc1)[C@]3(C)[C@H]2OC(C)=O [CIPATRIJUGIN D]	> 5 µg/mL	> 5 µg/mL
C=C1[C@]2(O)C[C@@]3(C)[C@H](c4ccoc4)OC(=O)C[C@]13O[C@H]1C[C@@H](OC(C)=O)C(C)(C)[C@H](CC(=O)OC)[C@@]1(C)C2=O [CIPATRIJUGIN B]	> 5 µg/mL	> 5 µg/mL
C=C1[C@]2(OC(C)=O)C[C@@]3(C)[C@H](c4ccoc4)OC(=O)C[C@]13O[C@H]1C[C@@H](OC(C)=O)C(C)(C)[C@H](CC(=O)OC)[C@@]1(C)C2=O [CIPATRIJUGIN C]	> 5 µg/mL	> 5 µg/mL
C=C1[C@@H]2C[C@@]3(C)[C@H](c4ccoc4)OC(=O)C[C@]13O[C@H]1C[C@@H](OC(C)=O)C(C)(C)[C@H](CC(=O)OC)[C@@]1(C)C2=O [CIPATRIJUGIN A]	> 5 µg/mL	> 5 µg/mL
COc1cccc2c1C(=O)c1c(O)c3c(c(O)c1C2=O)C[C@@](O)(C(=O)CO)C[C@@H]3O[C@H]1C[C@H](N)[C@H](O)[C@H](C)O1 [DOXORUBICIN]	59.5 nM	59.5 nM
